Results on 7 molecules are retold here after ChEMBL document CHEMBL1142540, “Novel piperidinylpyrimidine derivatives as inhibitors of HIV-1 LTR activation” (Bioorg Med Chem, 2008).

A short description of data set [1]: Inhibition of HIV1 LTR-driven CAT gene expression in PMA-stimulated human JURKAT cells. The conditions noted are these: Human immunodeficiency virus 1, Jurkat. The class given is cell-based. The procedure, abridged:
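Jurkat cells electroporated (140 V) with HIV-1 LTR-CAT plasmid p469 using DEAE-dextran and cultured 20 h. Cells then stimulated with PMA 10 ng/ml in presence of compound for 24 h at 37 °C, lysed by freeze-thaw.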

Data set [2] concerns Jurkat. Kind of data set: Inhibition of HIV1 LTR-driven CAT gene expression in Tat-stimulated human JURKAT cells at 1 uM. The class given is cell-based. Particulars: Human immunodeficiency virus 1. The gist of the method:
(§1)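 Jurkat cells co-electroporated (140 V) with LTR-CAT p469 plus pSV-Tat using DEAE-dextran, cultured 20 h, then treated with compound alone (no PMA) for 24 h at 37 °C.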

Data set [3] in a line: Inhibition of HIV1 LTR-driven CAT gene expression in Tat-stimulated human JURKAT cells. The class given is cell-based. The conditions noted are these: Human immunodeficiency virus 1, Jurkat. The gist of the method:
as §1

Data set [4] has as its system Jurkat. The data set can be described thus: Cytotoxicity against human JURKAT cells. The class given is cell-based. The procedure, abridged: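 Cell number of treated Jurkat cells counted by Coulter counter to assess inhibition of proliferation.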
Data set [5] deals with PBMC. Kind of data set: Inhibition of LPS-stimulated TNFalpha production in human PBMC. The class given is functional, cell-based. The gist of the method: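 Human PBMC from healthy donors isolated by Ficoll-Paque, seeded at 1×10^5 cells/well in RPMI 1640 with 10% heat-inactivated FBS and L-glutamine. Stimulated with LPS 0.1 ug/ml final, compound added at the same time (DMSO below 0.1%), 20 h; supernatants collected for TNF-α.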

A short description of data set [6]: Inhibition of Tat-induced HIV1 LTR transactivation in human HeLa cells assessed as CAT expression after 2 days. The class given is cell-based. The conditions noted are these: Human immunodeficiency virus 1, HeLa, 48 h.
Data set [7] can be described thus: Inhibition of Tat-induced HIV1 LTR transactivation. Also on record: species or system Human immunodeficiency virus 1. The procedure, abridged: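 Jurkat cells electroporated at 140 V with HIV-1 LTR-CAT plasmid p469 (1 µg) plus pSV-Tat (0.5 µg) and DEAE-dextran, then cultured 20 h at 37 °C. Cells were exposed to compound without PMA for 24 h and lysed. Reported as % inhibition at 5 µM or IC50, single determination.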

The nature of data set [8]: Inhibition of HIV1 LTR-driven CAT gene expression in PMA-stimulated HEK293-27-2 cells assessed as […]. Particulars: Human immunodeficiency virus 1.

A word on the IC50: it is the midpoint of a concentration-inhibition curve. A word on the inhibition: it is the percentage by which the read-out fell short of the control. Turning to `COc1cc(Cc2cc(C3CCN(C(=O)c4ccc5c(c4)OCO5)CC3)nc(N)n2)cc(OC)c1`, the IC50 was 300 nM in data set [1], less than 1000 nM in data set [3] and 3.3 µM in data set [5]. In data set [2], this molecule registered an inhibition of 56%. In addition, in data set [4], the Activity entry is reported as “Non-toxic”.
For `COc1ccc(OC)c(Cc2cc(C3CCN(C(=O)c4ccc5c(c4)OCO5)CC3)nc(N)n2)c1`, in that order: 200 nM, less than 1000 nM, 7.7 µM, 58% and “Non-toxic”.
As for `CSc1ccc(Cc2cc(C3CCN(C(=O)c4ccc5c(c4)OCO5)CC3)nc(N)n2)cc1`, the IC50 is 200 nM in data set [1] and less than 1000 nM in data set [3]. This molecule returned an inhibition in data set [2] of 57%. In data set [4], the Activity entry is on record as “Non-toxic”.
As to `C[S+]([O-])c1ccc(-c2nc(-c3ccc(F)cc3)c(-c3ccncc3)[nH]2)cc1` (stereo not drawn) [SB-203580], the IC50 in data set [6] worked out at 100 nM.
In data set [7], `O=C1CN=C(c2ccc[nH]2)c2cc(Cl)ccc2N1` gave an IC50 of 100 nM.
For the molecule `CC(=O)CCCCn1c(=O)c2c(ncn2C)n(C)c1=O` [PENTOXIFYLLINE], in data set [8], the IC50 worked out at 500 µM.
With `Cn1cc(C(=O)O)c(=O)c2cc(F)c(N3CC=C(c4ccccc4)CC3)c(C(F)(F)F)c21` [FLUOROQUINOLINE K37], the IC50 in data set [6] was less than 160 nM.
